Source: ChEMBL document CHEMBL2086343, “Design, synthesis and antibacterial activity of minor groove binders: the role of non-cationic tail groups” (Eur J Med Chem, 2012)
In brackets after ≈: the same amount, converted by molar mass. Activity calls are given as the source filed them. The rule behind the calls is not given here.

Columns and labels:
Staphylococcus aureus = test: Antibacterial activity against Staphylococcus aureus; format: functional
hERG (KCNH2) = hERG (KCNH2) (Homo sapiens, UniProt Q12809); test: Displacement of [3H]astemizole from human hERG transfected in HEK293 cells at 10 uM after 1 hr by scintillation counter; format: cell-based; details: HEK293 cells transfected with human hERG, probe [3H]astemizole
Chain of hERG (KCNH2) (Q12809 whole entry): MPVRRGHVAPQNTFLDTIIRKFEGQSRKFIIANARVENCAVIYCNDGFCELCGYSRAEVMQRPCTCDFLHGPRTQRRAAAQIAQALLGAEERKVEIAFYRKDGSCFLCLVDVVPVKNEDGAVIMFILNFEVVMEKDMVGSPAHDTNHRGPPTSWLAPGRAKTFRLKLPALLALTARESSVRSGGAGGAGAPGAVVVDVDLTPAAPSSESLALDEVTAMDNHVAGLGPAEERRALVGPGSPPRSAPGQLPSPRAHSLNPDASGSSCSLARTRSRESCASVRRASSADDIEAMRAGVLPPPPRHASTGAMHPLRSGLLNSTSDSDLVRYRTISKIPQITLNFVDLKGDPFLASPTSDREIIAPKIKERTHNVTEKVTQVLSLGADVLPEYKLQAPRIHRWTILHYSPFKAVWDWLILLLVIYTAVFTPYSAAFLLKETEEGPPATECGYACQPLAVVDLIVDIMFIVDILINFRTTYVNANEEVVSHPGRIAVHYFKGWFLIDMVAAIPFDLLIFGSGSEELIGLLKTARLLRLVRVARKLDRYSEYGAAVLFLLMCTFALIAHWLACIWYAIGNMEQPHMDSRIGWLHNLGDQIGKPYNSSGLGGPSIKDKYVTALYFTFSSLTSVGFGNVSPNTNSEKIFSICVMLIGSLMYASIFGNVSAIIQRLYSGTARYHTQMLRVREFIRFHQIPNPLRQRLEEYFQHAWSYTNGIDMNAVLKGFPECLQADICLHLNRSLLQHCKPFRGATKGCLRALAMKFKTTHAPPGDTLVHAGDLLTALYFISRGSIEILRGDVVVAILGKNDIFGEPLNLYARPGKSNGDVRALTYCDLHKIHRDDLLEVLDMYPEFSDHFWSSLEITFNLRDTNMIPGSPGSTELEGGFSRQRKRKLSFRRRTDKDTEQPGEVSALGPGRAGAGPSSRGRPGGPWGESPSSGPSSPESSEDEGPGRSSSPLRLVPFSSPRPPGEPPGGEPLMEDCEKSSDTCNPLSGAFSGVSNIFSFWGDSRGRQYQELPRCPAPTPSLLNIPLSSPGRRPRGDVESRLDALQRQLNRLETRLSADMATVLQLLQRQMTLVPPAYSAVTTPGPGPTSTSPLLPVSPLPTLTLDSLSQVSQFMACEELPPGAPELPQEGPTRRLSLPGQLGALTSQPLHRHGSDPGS
Method in brief: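 Membranes came from hERG-transfected HEK293 cells (grown at 37 °C, 5% CO₂), homogenised and spun at 200,000 g. About 200,000 cells per tube were incubated 1 h at 30 °C with 0.5 nM [³H]astemizole and compound at 10 µM in HEPES pH 7.4 buffer. Non-specific binding was set with 10 µM unlabelled astemizole. Samples were filtered (GF/B) and counted by scintillation. Triplicates, n = 3.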

Nucleic Acid [1] = test: Binding affinity to HexA DNA at <10 uM after 30 mins by DNase 1 footprinting assay; format: nucleic-acid assay
Method in brief: (§1)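 DNase I footprinting used 3'-end radiolabelled DNA (<10 nM) in 10 mM Tris-HCl pH 7.5 with 0.1 mM EDTA. It was incubated with ligand for at least 30 min at room temperature, then digested 1 min with about 0.01 units/mL DNase I (with NaCl, MgCl₂, MnCl₂). Fragments were resolved on 8% denaturing polyacrylamide/8 M urea gels and read by phosphorimaging.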

Nucleic Acid [2] = test: Binding affinity to HexB DNA at <10 uM after 30 mins by DNase 1 footprinting assay; format: nucleic-acid assay
Nucleic Acid [3] = test: Binding affinity to 5'GCGATATATGCG3' DNA sequence assessed as change in melting temperature by thermal denaturation assay; format: nucleic-acid assay
Method in brief: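 Oligonucleotide and its complement at 6×10^-6 M, mixed with MGB at the chosen ratio, in 10 mM PBS pH 7.4 with 50 mM NaCl. Heated 10→80 °C and cooled 80→10 °C at 0.5 °C/min. Absorbance was read at 260 nm, and Tm was taken from the derivative maxima.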

Nucleic Acid [4] = test: Binding affinity to HexRev DNA at <10 uM after 30 mins by DNase 1 footprinting assay; format: nucleic-acid assay; method in brief: as §1

For `CN/C(=C\[N+](=O)[O-])NCCNC(=O)c1cc(NC(=O)c2cc(NC(=O)c3ccc(/C=C/c4cccc(OC)c4)cc3)cn2C)cn1C`, the MIC (Staphylococcus aureus) was “inactive”.

With `CN(C)CCCNC(=O)c1cc(NC(=O)c2cc(NC(=O)c3ccc(/C=C/c4cnc5ccccc5c4)cc3)cn2C)cn1C` the MIC (Staphylococcus aureus) was 25 µM (≈ 15.1 µg/mL) and the inhibition at 1 h, 10 µM (hERG (KCNH2)) was 60%.

For `Cn1cc(NC(=O)c2cc(NC(=O)c3ccc(/C=C/c4cnc5ccccc5c4)cc3)cn2C)cc1C(=O)NCCN`, the MIC (Staphylococcus aureus) was “inactive” and the inhibition at 1 h, 10 µM (hERG (KCNH2)) was 55%.

With `CN/C(=C\[N+](=O)[O-])NCCNC(=O)c1cc(NC(=O)c2cc(NC(=O)c3ccc(/C=C/c4ccc(OC)cc4)nc3)cn2C)cn1C` the MIC (Staphylococcus aureus) was 31 µM (≈ 19.9 µg/mL).

In the case of `COc1cccc(/C=C/c2ccc(C(=O)Nc3cc(C(=O)Nc4cc(C(=O)NCCOC(C)=O)n(C)c4)n(C)c3)cc2)c1`, the MIC (Staphylococcus aureus) was “inactive”.

`COc1ccc(/C=C/c2ccc(C(=O)Nc3cc(C(=O)Nc4cc(C(=O)NCCO)n(C)c4)n(C)c3)cn2)cc1` was tested, and the MIC (Staphylococcus aureus) was “inactive”.

`Cn1cc(NC(=O)c2cc(NC(=O)c3ccc(/C=C/c4cnc5ccccc5c4)cc3)cn2C)cc1C(=O)NCCNC(=N)N` was tested, and the MIC (Staphylococcus aureus) was 7.8 µM (≈ 4.71 µg/mL), the Activity (Nucleic Acid [1]) was “Active” and the Activity (Nucleic Acid [2]) was “Active”. For the same compound, the ΔTm (Nucleic Acid [3]) was 29 °C and the Activity (Nucleic Acid [4]) was “Active”.

With `COc1ccc(/C=C/c2ccc(C(=O)Nc3cc(C(=O)Nc4cc(C(=O)NCCNC(=N)N)n(C)c4)n(C)c3)cn2)cc1` the MIC (Staphylococcus aureus) was “inactive”.

With `COc1cccc(/C=C/c2ccc(C(=O)Nc3cc(C(=O)Nc4cc(C(=O)NCCNC(=O)OC(C)(C)C)n(C)c4)n(C)c3)cc2)c1` the MIC (Staphylococcus aureus) was “inactive” and the inhibition at 1 h, 10 µM (hERG (KCNH2)) was 36%.

In the case of `Cn1cc(NC(=O)c2cc(NC(=O)c3ccc(/C=C/c4cnc5ccccc5c4)cc3)cn2C)cc1C(=O)NCCNC(=O)C(F)(F)F`, the MIC (Staphylococcus aureus) was 12.5 µM (≈ 8.22 µg/mL) and the inhibition at 1 h, 10 µM (hERG (KCNH2)) was 24%.

`CN/C(=C\[N+](=O)[O-])NCCNC(=O)c1cc(NC(=O)c2cc(NC(=O)c3ccc(/C=C/c4cnc5ccccc5c4)cc3)cn2C)cn1C` was tested, and the MIC (Staphylococcus aureus) was 2.5 µM (≈ 1.65 µg/mL), the inhibition at 1 h, 10 µM (hERG (KCNH2)) was 51% and the Activity (Nucleic Acid [1]) was “Active”. For the same compound, the Activity (Nucleic Acid [2]) was “Active”, the ΔTm (Nucleic Acid [3]) was 16 °C and the Activity (Nucleic Acid [4]) was “Active”.

`COc1cccc(/C=C/c2ccc(C(=O)Nc3cc(C(=O)Nc4cc(C(=O)NCCO)n(C)c4)n(C)c3)cc2)c1` was tested, and the MIC (Staphylococcus aureus) was “inactive” and the inhibition at 1 h, 10 µM (hERG (KCNH2)) was 32%.

In the case of `CN/C(=N\C#N)NCCNC(=O)c1cc(NC(=O)c2cc(NC(=O)c3ccc(/C=C/c4cccc(OC)c4)cc3)cn2C)cn1C`, the MIC (Staphylococcus aureus) was “inactive” and the inhibition at 1 h, 10 µM (hERG (KCNH2)) was 58%.

For `Cn1cc(NC(=O)c2cc(NC(=O)c3ccc(/C=C/c4cnc5ccccc5c4)cc3)cn2C)cc1C(=O)NCCN1CCOCC1` [MGB-BP-3], the MIC (Staphylococcus aureus) was 0.12 µM (≈ 0.0758 µg/mL) and the inhibition at 1 h, 10 µM (hERG (KCNH2)) was 65%.

`COc1ccc(/C=C/c2ccc(C(=O)Nc3cc(C(=O)Nc4cc(C(=O)NCCN5CCOCC5)n(C)c4)n(C)c3)cn2)cc1` was tested, and the MIC (Staphylococcus aureus) was 6.25 µM (≈ 3.82 µg/mL) and the inhibition at 1 h, 10 µM (hERG (KCNH2)) was 58%.

For `COc1cccc(/C=C/c2ccc(C(=O)Nc3cc(C(=O)Nc4cc(C(=O)NCCNC(=N)N)n(C)c4)n(C)c3)cc2)c1`, the MIC (Staphylococcus aureus) was 25 µM (≈ 14.6 µg/mL) and the inhibition at 1 h, 10 µM (hERG (KCNH2)) was 69%.

With `CN/C(=N\C#N)NCCNC(=O)c1cc(NC(=O)c2cc(NC(=O)c3ccc(/C=C/c4cnc5ccccc5c4)cc3)cn2C)cn1C` the MIC (Staphylococcus aureus) was “inactive” and the inhibition at 1 h, 10 µM (hERG (KCNH2)) was 54%.

In the case of `COc1ccc(/C=C/c2ccc(C(=O)Nc3cc(C(=O)Nc4cc(C(=O)NCCOC(C)=O)n(C)c4)n(C)c3)cn2)cc1`, the MIC (Staphylococcus aureus) was “inactive”.

`COc1cccc(/C=C/c2ccc(C(=O)Nc3cc(C(=O)Nc4cc(C(=O)NCCN5CCOCC5)n(C)c4)n(C)c3)cc2)c1` gave an MIC (Staphylococcus aureus) of 2 µM (≈ 1.22 µg/mL) and an inhibition at 1 h, 10 µM (hERG (KCNH2)) of 65%.
